The subject of test [1] is Mus musculus. The test can be described thus: Inoculation of 10 e5 L1210 cells, ip, on day 0, & treatment was started on day 1 with the administration of the compound, ip, in groups of five B6D2F1J male mice at dose 40 mg/kg. It counts as functional.
The subject of test [2] is H35R0.3. The test can be described thus: Growth inhibition of H35R0.3 cell lines. The format is functional, cell-based. The note with it: Rattus norvegicus. In a few lines: (§1)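 H35 rat hepatoma cells and the transport-defective H35R0.3 subline, which has normal DHFR content, were incubated with drug for 72 h, and the IC50 was determined.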
The subject of test [3] is Mus musculus. The experiment in a line: Inoculation of 10 e5 L1210 cells, ip, on day 0, & treatment was started on day 1 with the administration of the compound, ip, in groups of five B6D2F1J male mice at dose 20 mg/kg. The format is functional.
Test [4] concerns L1210. The experiment in a line: (§2) Cytotoxic activity with respect to methotrexate. The format is functional, Mus musculus.
Test [5] deals with Mus musculus. The test can be described thus: Inoculation of 10 e5 L1210 cells, ip, on day 0, & treatment was started on day 1 with the administration of the compound, ip, in groups of five B6D2F1J male mice at dose 10 mg/kg. The format is functional.
Test [6] has as its system L1210. The test can be described thus: Growth inhibition of L1210 cell lines. The format is functional, cell-based. The note with it: Mus musculus. In a few lines:
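L1210 murine leukemia cells were incubated with drug in culture for 48 h. Percent cell growth relative to untreated controls was plotted against concentration to obtain the IC50.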

For a further test, the target named is T1, Dihydrofolate reductase (Mus musculus, UniProt P00375).
T1 sequence (P00375 whole entry): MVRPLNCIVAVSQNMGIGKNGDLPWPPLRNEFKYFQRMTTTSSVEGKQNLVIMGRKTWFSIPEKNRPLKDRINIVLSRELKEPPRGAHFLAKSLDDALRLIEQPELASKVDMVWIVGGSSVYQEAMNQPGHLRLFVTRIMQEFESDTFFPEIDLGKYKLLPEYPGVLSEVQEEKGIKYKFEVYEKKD
The experiment in a line: Inhibitory activity towards dihydrofolate reductase in L1210 murine leukemia cell lines. It counts as cell-based.

Test [7] has as its system H35. The test can be described thus: Growth inhibition of H35 cell lines. The format is functional, cell-based. The note with it: Rattus norvegicus. In a few lines:
as §1

The subject of test [8] is H35. Described as §2. The format is functional, Rattus norvegicus.
The subject of test [9] is H35R0.3. Described as §2. The format is functional, Rattus norvegicus.
Test [10] concerns Mus musculus. The experiment in a line: Inoculation of 10 e5 L1210 cells, ip, on day 0, & treatment was started on day 1 with the administration of the compound, ip, in groups of five B6D2F1J male mice at dose 0.5 mg/kg. It counts as functional.
The subject of test [11] is Mus musculus. The test can be described thus: Inoculation of 10 e5 L1210 cells, ip, on day 0, & treatment was started on day 1 with the administration of the compound, ip, in groups of five B6D2F1J male mice at dose 1.0 mg/kg.
Test [12] has as its system Mus musculus. The test can be described thus: Inoculation of 10 e5 L1210 cells, ip, on day 0, & treatment was started on day1 with the administration of the compound, ip, in groups of five B6D2F1J male mice at dose 1 mg/kg. It counts as functional. In short, it runs like this: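 Male B6D2F1J mice, five per group, received 10^5 L1210 cells ip on day 0. From day 1, drug in sterile 0.9% NaCl was injected ip twice daily on days 1–4 and 7–10, with one double dose on each of days 5 and 6. […]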

Test [13] deals with Mus musculus. The experiment in a line: Inoculation of 10 e5 L1210 cells, ip, on day 0, & treatment was started on day 1 with the administration of the compound, ip, in groups of five B6D2F1J male mice at dose 0.5 mg/kg; T =18; C=9. It counts as functional.
Test [14] relates to Mus musculus. The test can be described thus: Inoculation of 10 e5 L1210 cells, ip, on day 0, & treatment was started on day 1 with the administration of the compound, ip, in groups of five B6D2F1J male mice at dose 1.0 mg/kg; 17-22. The format is functional. In short, it runs like this:
(§3)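 Vehicle sterile 0.9% NaCl, ip. Dosing on days 1-10: twice daily on days 1-4 and 7-10, once daily on days 5 and 6 with a double dose given on those days. Endpoint is increase in life span (ILS) versus untreated controls. Doses are also stated as MTX-equivalent doses rounded to the nearest mg/kg.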

The test system of test [15] is Mus musculus. The experiment in a line: Inoculation of 10 e5 L1210 cells, ip, on day 0, & treatment was started on day 1 with the administration of the compound, ip, in groups of five B6D2F1J male mice at dose 0.5 mg/kg; 14-20. It counts as functional. In short, it runs like this: as §3
The subject of test [16] is Mus musculus. The experiment in a line: Inoculation of 10 e5 L1210 cells, ip, on day 0, & treatment was started on day 1 with the administration of the compound, ip, in groups of five B6D2F1J male mice at dose 1.0 mg/kg; T=19; C=9. The format is functional.
Test [17] has as its system Mus musculus. The test can be described thus: Inoculation of 10 e5 L1210 cells, ip, on day 0, & treatment was started on day1 with the administration of the compound, ip, in groups of five B6D2F1J male mice at dose 0.5 mg/kg.

The record followed here is ChEMBL document CHEMBL1122810 (J Med Chem, 1984).

Take `CN(Cc1cnc2nc(N)nc(N)c2n1)c1ccc(C(=O)NC(CCC(=O)NCCCCC(N)C(=O)O)C(=O)O)cc1` (stereo unspecified): the 7-day weight change with Mus musculus [1] came out at 2%; with Mus musculus [3], 5%; in the test with Mus musculus [5] it was 11%. In addition, the IC50 in the test on H35R0.3 [2] is 6 µM; with L1210 [6], 0.76 µM; against Dihydrofolate reductase, 0.087 µM; in the test with H35 [7], 0.4 µM. Also, the Relative activity turned out to be 0.032 in the test with L1210 [4], 0.025 in the test on H35 [8] and 0.3 with H35R0.3 [9].

In the case of `CN(Cc1cnc2nc(N)nc(N)c2n1)c1ccc(C(=O)N[C@@H](CCC(=O)O)C(=O)O)cc1` [METHOTREXATE], the IC50 was 1.8 µM in the test with H35R0.3 [2], 0.024 µM in the test with L1210 [6] and 0.01 µM in the test on H35 [7]. Moreover, the 7-day weight change is given as 0% in the test on Mus musculus [10] and -9% with Mus musculus [12]. The ILS at 1 mg/kg with Mus musculus [11] was determined as 111%. The “median survival (days)” value with Mus musculus [13] was 18; in the test with Mus musculus [16] it was 19. Further, the Survival range in the test with Mus musculus [14] stood at 22; with Mus musculus [15], 20. In the test with Mus musculus [17], this compound returned an ILS at 0.5 mg/kg of 100%.
